The source made the active and inactive calls. The calls are words filed in the database; no cut-off is given here.
What was measured:
Mus musculus [1] = assay: Antiinflammatory activity against carrageenan-induced paw edema in Swiss albino mouse assessed as swelling thickness at 50 mg/kg, po after 90 mins; type: functional
In short: (§1)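 Oral dosing in 0.5% CMC; vehicle to controls. Then carrageenan (0.5 mg/25 ll, freshly suspended in 154 mM saline) injected into the right hind paw subplantar tissue; saline into the left paw. Right-left footpad thickness difference measured by dial gauge calliper every 90 min over 6 h. Inhibition % is relative to vehicle control. n = 6; mean ± SEM.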

Mus musculus [2] = assay: Inhibition of p-benzoquinone-induced writhing in Swiss albino mouse at 50 mg/kg, po relative to control; type: functional
In short: (§2)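 Mice, n = 6 per group, dosed orally with a suspension in 0.5% sodium CMC. 60 min later, 0.1 ml/10 g of 2.5% […] p-benzoquinone in distilled water given ip. Abdominal writhes counted per animal for 15 min, starting 5 min after injection. Expressed as % change in mean writhing count versus vehicle controls.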

Mus musculus [3] = assay: Antiinflammatory activity against carrageenan-induced paw edema in Swiss albino mouse assessed as swelling thickness at 50 mg/kg, po after 180 mins; type: functional; in short: as §1
Mus musculus [4] = assay: Antiinflammatory activity against carrageenan-induced paw edema in Swiss albino mouse assessed as swelling thickness at 25 mg/kg, po after 180 mins; type: functional; in short: as §1
Mus musculus [5] = assay: Antiinflammatory activity against carrageenan-induced paw edema in Swiss albino mouse assessed as swelling thickness at 25 mg/kg, po after 90 mins; type: functional; in short: as §1
Mus musculus [6] = assay: Antiinflammatory activity against carrageenan-induced paw edema in Swiss albino mouse assessed as swelling thickness at 50 mg/kg, po after 360 mins; type: functional; in short: as §1
Mus musculus [7] = assay: Inhibition of carrageenan-induced paw edema in Swiss albino mouse at 50 mg/kg, po after 90 mins relative to control; type: functional; conditions: 1.5 h
In short: (§3)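 Mice, n = 6 per group. Test agent given orally as a suspension in 0.5% sodium CMC in distilled water; controls received vehicle only. Afterwards, 0.5 mg/25 ll carrageenan in saline (154 mM NaCl) injected subplantar into the right hind paw, saline into the left. Right-minus-left footpad thickness measured by dial gauge caliper every 90 min for 6 h. Inhibition is relative to vehicle-control group means.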

Mus musculus [8] = assay: Antiinflammatory activity against carrageenan-induced paw edema in Swiss albino mouse assessed as swelling thickness at 50 mg/kg, po after 270 mins; type: functional; in short: as §1
Mus musculus [9] = assay: Inhibition of carrageenan-induced paw edema in Swiss albino mouse at 25 mg/kg, po after 90 mins relative to control; type: functional; conditions: 1.5 h; in short: as §1
Mus musculus [10] = assay: Inhibition of carrageenan-induced paw edema in Swiss albino mouse at 100 mg/kg, po after 270 mins relative to control; type: functional; conditions: 4.5 h; in short: as §1
Mus musculus [11] = assay: Antiinflammatory activity against carrageenan-induced paw edema in Swiss albino mouse assessed as swelling thickness at 200 mg/kg, po after 360 mins; type: functional; in short: as §1
Mus musculus [12] = assay: Inhibition of carrageenan-induced paw edema in Swiss albino mouse at 50 mg/kg, po after 270 mins relative to control; type: functional; conditions: 4.5 h; in short: as §3
Mus musculus [13] = assay: Inhibition of carrageenan-induced paw edema in Swiss albino mouse at 25 mg/kg, po after 180 mins relative to control; type: functional; conditions: 3 h; in short: as §1
Mus musculus [14] = assay: Analgesic activity against p-benzoquinone-induced abdominal constriction in Swiss albino mouse assessed as number of writhings at 100 mg/kg, po; type: functional, Abdomen
In short: (§4)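 Test samples given orally in 0.5% CMC; vehicle to controls. 60 min later, 2.5% (v/v) p-benzoquinone in distilled water, 0.1 ml/10 g, given i.p. Mice housed singly; writhes counted for 15 min starting 5 min after injection. Activity is % change from vehicle controls. n = 6; mean ± SEM.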

Mus musculus [15] = assay: Gastric-ulcerogenic effect in Swiss albino mouse assessed as lesions at 25 mg/kg, po; type: functional, organism-based; design: dose 25 mg/kg
In short: (§5)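 Mice killed under deep ether anesthesia 3 h after the writhing test; the oral dose in 0.5% CMC was the one used in that test. Stomachs removed, opened along the great curvature and examined under a dissecting microscope for lesions or bleeding. Reported as ratio of ulceration; n = 6.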

Mus musculus [16] = assay: Inhibition of carrageenan-induced paw edema in Swiss albino mouse at 50 mg/kg, po after 180 mins relative to control; type: functional; conditions: 3 h; in short: as §1
Mus musculus [17] = assay: Antiinflammatory activity against carrageenan-induced paw edema in Swiss albino mouse assessed as swelling thickness at 200 mg/kg, po after 180 mins; type: functional; in short: as §1
Mus musculus [18] = assay: Analgesic activity against p-benzoquinone-induced abdominal constriction in Swiss albino mouse assessed as number of writhings at 25 mg/kg, po; type: functional, Abdomen; in short: as §4
Mus musculus [19] = assay: Inhibition of carrageenan-induced paw edema in Swiss albino mouse at 100 mg/kg, po after 180 mins relative to control; type: functional; conditions: 3 h; in short: as §1
Mus musculus [20] = assay: Analgesic activity against p-benzoquinone-induced abdominal constriction in Swiss albino mouse assessed as number of writhings at 50 mg/kg, po; type: functional, Abdomen; in short: as §4
Mus musculus [21] = assay: Antiinflammatory activity against carrageenan-induced paw edema in Swiss albino mouse assessed as swelling thickness at 100 mg/kg, po after 360 mins; type: functional; in short: as §1
Mus musculus [22] = assay: Inhibition of p-benzoquinone-induced writhing in Swiss albino mouse at 200 mg/kg, po relative to control; type: functional; in short: as §2
Mus musculus [23] = assay: Acute toxicity in Swiss albino mouse assessed as lethal effect at 50 mg/kg/day, po after 72 hrs; type: organism-based; design: route oral; conditions: in vivo
In short: (§6)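 Oral single dose suspended in 0.5% carboxymethylcellulose, given after a 24 h fast; food and water returned 1 h after dosing. Vehicle-only controls. Mice observed at 1 h, then once daily for 72 h, for toxic signs and mortality.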

Mus musculus [24] = assay: Inhibition of p-benzoquinone-induced writhing in Swiss albino mouse at 25 mg/kg, po relative to control; type: functional; in short: as §2
Mus musculus [25] = assay: Acute toxicity in Swiss albino mouse assessed as lethal effect at 100 mg/kg/day, po after 72 hrs; type: organism-based; design: route oral; conditions: in vivo; in short: as §6
Mus musculus [26] = assay: Antiinflammatory activity against carrageenan-induced paw edema in Swiss albino mouse assessed as swelling thickness at 200 mg/kg, po after 90 mins; type: functional; in short: as §1
Mus musculus [27] = assay: Antiinflammatory activity against carrageenan-induced paw edema in Swiss albino mouse assessed as swelling thickness at 100 mg/kg, po after 180 mins; type: functional; in short: as §1
Mus musculus [28] = assay: Inhibition of carrageenan-induced paw edema in Swiss albino mouse at 100 mg/kg, po after 90 mins relative to control; type: functional; conditions: 1.5 h; in short: as §1
Mus musculus [29] = assay: Gastric-ulcerogenic effect in Swiss albino mouse assessed as lesions at 100 mg/kg, po; type: functional, organism-based; design: dose 100 mg/kg; in short: as §5
Mus musculus [30] = assay: Inhibition of carrageenan-induced paw edema in Swiss albino mouse at 25 mg/kg, po after 360 mins relative to control; type: functional; conditions: 6 h; in short: as §1
Mus musculus [31] = assay: Gastric-ulcerogenic effect in Swiss albino mouse assessed as lesions at 50 mg/kg, po; type: functional, organism-based; design: dose 50 mg/kg; in short: as §5
Mus musculus [32] = assay: Antiinflammatory activity against carrageenan-induced paw edema in Swiss albino mouse assessed as swelling thickness at 200 mg/kg, po after 270 mins; type: functional; in short: as §1
Mus musculus [33] = assay: Inhibition of carrageenan-induced paw edema in Swiss albino mouse at 100 mg/kg, po after 360 mins relative to control; type: functional; conditions: 6 h; in short: as §1
Mus musculus [34] = assay: Antiinflammatory activity against carrageenan-induced paw edema in Swiss albino mouse assessed as swelling thickness at 25 mg/kg, po after 360 mins; type: functional; in short: as §1
Mus musculus [35] = assay: Inhibition of carrageenan-induced paw edema in Swiss albino mouse at 25 mg/kg, po after 270 mins relative to control; type: functional; conditions: 4.5 h; in short: as §1
Mus musculus [36] = assay: Antiinflammatory activity against carrageenan-induced paw edema in Swiss albino mouse assessed as swelling thickness at 100 mg/kg, po after 90 mins; type: functional; in short: as §1
Mus musculus [37] = assay: Inhibition of p-benzoquinone-induced writhing in Swiss albino mouse at 100 mg/kg, po relative to control; type: functional; in short: as §2
Mus musculus [38] = assay: Analgesic activity against p-benzoquinone-induced abdominal constriction in Swiss albino mouse assessed as number of writhings at 200 mg/kg, po; type: functional, Abdomen; in short: as §4
Mus musculus [39] = assay: Acute toxicity in Swiss albino mouse assessed as lethal effect at 25 mg/kg/day, po after 72 hrs; type: organism-based; design: route oral; conditions: in vivo; in short: as §6
Mus musculus [40] = assay: Antiinflammatory activity against carrageenan-induced paw edema in Swiss albino mouse assessed as swelling thickness at 100 mg/kg, po after 270 mins; type: functional; in short: as §1
Mus musculus [41] = assay: Inhibition of carrageenan-induced paw edema in Swiss albino mouse at 50 mg/kg, po after 360 mins relative to control; type: functional; conditions: 6 h; in short: as §3
Mus musculus [42] = assay: Acute toxicity in Swiss albino mouse assessed as lethal effect at 200 mg/kg/day, po after 72 hrs; type: organism-based; design: route oral; conditions: in vivo; in short: as §6
Mus musculus [43] = assay: Antiinflammatory activity against carrageenan-induced paw edema in Swiss albino mouse assessed as swelling thickness at 25 mg/kg, po after 270 mins; type: functional; in short: as §1

SMILES: CCSc1nc(-c2ccccc2Cl)n[nH]1
- Activity (Mus musculus [1]): 45.2 10^-2mm
- inhibition in vivo at 50 mg/kg (Mus musculus [2]): 26.4%
- Activity (Mus musculus [3]): 42.8 10^-2mm
- Activity (Mus musculus [4]): 54.8 10^-2mm
- Activity (Mus musculus [5]): 49.3 10^-2mm
- Activity (Mus musculus [6]): 50.7 10^-2mm
- inhibition in vivo at 50 mg/kg (Mus musculus [7]): 15%
- Activity (Mus musculus [8]): 46.8 10^-2mm
- inhibition in vivo at 25 mg/kg (Mus musculus [9]): 7.3%
- inhibition in vivo at 100 mg/kg (Mus musculus [10]): 28.2%
- Activity (Mus musculus [11]): 75.9 10^-2mm
- inhibition in vivo at 50 mg/kg (Mus musculus [12]): 27.8%
- inhibition in vivo at 25 mg/kg (Mus musculus [13]): 7.7%
- Activity (Mus musculus [14]): 35.2
- Activity (Mus musculus [15]): Active
- inhibition in vivo at 50 mg/kg (Mus musculus [16]): 27.9%
- Activity (Mus musculus [17]): 61.2 10^-2mm
- Activity (Mus musculus [18]): 48.5
- inhibition in vivo at 100 mg/kg (Mus musculus [19]): 26.6%
- Activity (Mus musculus [20]): 37.8
- Activity (Mus musculus [21]): 47.5 10^-2mm
- inhibition in vivo at 200 mg/kg (Mus musculus [22]): 19.6%
- Activity (Mus musculus [23]): Non-toxic
- inhibition in vivo at 25 mg/kg (Mus musculus [24]): 5.6%
- Activity (Mus musculus [25]): Non-toxic
- Activity (Mus musculus [26]): 55.8 10^-2mm
- Activity (Mus musculus [27]): 37.8 10^-2mm
- inhibition in vivo at 100 mg/kg (Mus musculus [28]): 25.9%
- Activity (Mus musculus [29]): Active
- inhibition in vivo at 25 mg/kg (Mus musculus [30]): 4.3%
- Activity (Mus musculus [31]): Active
- Activity (Mus musculus [32]): 67.9 10^-2mm
- inhibition in vivo at 100 mg/kg (Mus musculus [33]): 30.9%
- Activity (Mus musculus [34]): 68.9 10^-2mm
- inhibition in vivo at 25 mg/kg (Mus musculus [35]): 6.6%
- Activity (Mus musculus [36]): 33.2 10^-2mm
- inhibition in vivo at 100 mg/kg (Mus musculus [37]): 25.6%
- Activity (Mus musculus [38]): 41.3
- Activity (Mus musculus [39]): Non-toxic
- Activity (Mus musculus [40]): 42.2 10^-2mm
- inhibition in vivo at 50 mg/kg (Mus musculus [41]): 29.6%
- Activity (Mus musculus [42]): Non-toxic
- Activity (Mus musculus [43]): 60.5 10^-2mm
